The results in this text go back to ChEMBL document CHEMBL3526015, “Metabolism of the c-Fos/activator protein-1 inhibitor T-5224 by multiple human UDP-glucuronosyltransferase isoforms” (Drug Metab Dispos, 2011).

The target of series [1] is T1, UDP-glucuronosyltransferase 1A3 (Homo sapiens, UniProt P35503).
T1 sequence (P35503 whole entry): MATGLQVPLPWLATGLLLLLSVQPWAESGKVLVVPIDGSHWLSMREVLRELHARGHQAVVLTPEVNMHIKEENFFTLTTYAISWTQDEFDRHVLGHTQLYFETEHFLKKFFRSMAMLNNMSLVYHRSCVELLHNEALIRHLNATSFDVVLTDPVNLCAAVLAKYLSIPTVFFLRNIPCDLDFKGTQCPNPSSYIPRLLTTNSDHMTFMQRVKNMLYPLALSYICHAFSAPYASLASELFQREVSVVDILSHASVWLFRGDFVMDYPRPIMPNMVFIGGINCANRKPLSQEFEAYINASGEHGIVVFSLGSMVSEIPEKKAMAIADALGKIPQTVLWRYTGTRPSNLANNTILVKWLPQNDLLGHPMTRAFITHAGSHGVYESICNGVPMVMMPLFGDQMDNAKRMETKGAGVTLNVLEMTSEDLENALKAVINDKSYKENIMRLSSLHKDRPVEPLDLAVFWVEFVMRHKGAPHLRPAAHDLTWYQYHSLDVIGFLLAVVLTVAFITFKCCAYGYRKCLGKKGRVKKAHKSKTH
Nature of the series: Drug metabolism assessed as human UGT1A3-mediated T-5224 acyl O-glucuronide formation at 5 to 50 uM after 60 mins in presence of UDP-glucuronic acid by HPLC method. Particulars: recombinant enzyme, 1 h. The series is classed as ADME.

A short description of series [2]: Drug metabolism in pooled human intestinal microsomes assessed as T-5224 hydroxyl O-glucuronide formation at 10 uM after 10 mins by HPLC method. The series is classed as ADME, Intestine, Microsome. In a few lines:
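T-5224 at 10 μM incubated for 10 min at 37°C with UDPGA (2 mM) in pooled liver (0.5 mg protein/mL) or intestinal (0.25 mg protein/mL) microsomes. Buffer was 50 mM Tris-HCl pH 7.5 with 8 mM MgCl2 and alamethicin, after 5 min preincubation. Stopped with acetonitrile; glucuronides quantified by HPLC at 290 nm.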

Structures are written as SMILES.

Regarding `O=C(O)CCc1cc(C(=O)c2ccc(OC3CCCC3)cc2O)ccc1OCc1ccc2c(O)noc2c1`, the Drug metabolism result in series [1] and in series [2] was “metabolite_detected” throughout.
